This is a sample that favours compounds with a hit; in the whole collection about 4.4% have one here.
HTR2A ag = mouse Htr2a agonists via beta-arrestin recruitment, primary screen, cell-based, luminescence; CHO-K1 mHTR2A beta-arrestin complementation; percent of 30 µM serotonin response; AID 624169, 2012; hit rate 0.66% among 360,000; 5-hydroxytryptamine receptor 2A (Mus musculus), P35363; activation, % at 7.6 µM;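 active = activation above a run cutoff, the mean activation of all tested compounds plus 3 SD, cut at about 14% in these data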;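 note: 0% = plate median of compound wells and 100% = 30 µM serotonin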
bovine MsrA act = bovine MsrA enzyme activators, primary screen, biochemical, absorbance, HTS. hit rate 0.3% among 360,000. AID 602163, 2012. Methionine sulfoxide reductase A (Bos taurus). purified bovine MsrA, absorbance read-out. activation, % at 10.6 µM; in the data active = activation above about 7.5%;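 note: 0% = vehicle and 100% = reference activator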
AI-2 QS modul = Vibrio harveyi AI-2 quorum sensing modulators, primary screen, JMH597 strain, luminescence/OD600 ratio | Vibrio harveyi JMH597 AI-2 luminescence/OD600 ratio, 9 h; active compounds read low; strain lacks LuxN and CqsS sensors; 0 = neutral-control median | activity change, % at 7.5 µM | hit rate 0.4% among 300,000 | AID 2094, 2009; in the data active = activity change below about -75%, passing the limit was not always enough; inconclusive = no clear call, values can overlap the other calls;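 note: luminescence divided by OD600 gain over 9 h not by final OD600 alone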
MsrA inhibitor = bovine MsrA enzyme inhibitors, primary screen, biochemical, absorbance, HTS | Methionine sulfoxide reductase A (Bos taurus) | purified bovine MsrA, absorbance read-out | inhibition, % at 15.5 µM | hit rate 0.75% among 360,000; in the data active = inhibition above about 4.5%;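 note: 0% = vehicle wells with enzyme and 100% = reference inhibitor wells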
AHR act = AHR activators, primary screen, cell-based, luminescence, luciferase reporter, human; AHR-responsive luciferase reporter cells; activation, % at 5 µM; hit rate 2.5% among 320,000; AID 2796, 2010; in the data active = activation above about 47%;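 note: 0% = vehicle wells and 100% = reference agonist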
Target sequence (P35869 whole entry, looked up): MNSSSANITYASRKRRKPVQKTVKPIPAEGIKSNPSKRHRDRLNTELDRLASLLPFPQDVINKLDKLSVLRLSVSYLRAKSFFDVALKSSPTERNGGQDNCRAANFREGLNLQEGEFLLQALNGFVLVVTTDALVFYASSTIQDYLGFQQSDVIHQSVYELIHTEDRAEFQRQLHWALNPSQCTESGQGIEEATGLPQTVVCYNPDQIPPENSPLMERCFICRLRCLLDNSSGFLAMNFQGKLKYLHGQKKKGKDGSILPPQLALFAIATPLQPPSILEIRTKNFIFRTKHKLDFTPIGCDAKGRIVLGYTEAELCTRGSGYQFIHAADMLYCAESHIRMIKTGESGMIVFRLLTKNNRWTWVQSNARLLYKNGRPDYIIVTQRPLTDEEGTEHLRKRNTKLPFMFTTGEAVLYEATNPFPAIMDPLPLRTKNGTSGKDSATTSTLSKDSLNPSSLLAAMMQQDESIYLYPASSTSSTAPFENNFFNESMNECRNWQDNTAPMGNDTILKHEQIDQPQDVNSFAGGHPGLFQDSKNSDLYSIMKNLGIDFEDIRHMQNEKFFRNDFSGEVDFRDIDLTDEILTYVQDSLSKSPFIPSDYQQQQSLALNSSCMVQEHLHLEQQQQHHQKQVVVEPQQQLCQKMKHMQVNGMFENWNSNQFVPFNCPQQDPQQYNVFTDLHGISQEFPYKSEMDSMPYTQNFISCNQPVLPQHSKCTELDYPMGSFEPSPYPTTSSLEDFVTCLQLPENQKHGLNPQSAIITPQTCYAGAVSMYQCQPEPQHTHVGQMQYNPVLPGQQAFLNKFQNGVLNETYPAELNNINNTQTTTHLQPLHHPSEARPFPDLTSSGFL
TbMetRS inhib = T. brucei MetRS inhibitors, primary screen, biochemical, luminescence; methionyl-tRNA synthetase (Trypanosoma brucei brucei); purified T. brucei MetRS, ATP depletion, Kinase-Glo luminescence; inhibition, % at 11.9 µM; hit rate 0.4% among 360,000;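 active = inhibition above a per-plate cutoff of the control wells' mean inhibition plus 3 SD, cut at about 5.5% in these data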;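 note: 0% = DMSO wells median and 100% = median of wells with control inhibitor compound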
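technique = Kinase-Glo luminescence, ATP depletion format | system = purified MetRS (methionyl-tRNA synthetase) enzyme from Trypanosoma brucei | timing = 15 min preincubation, 2 h reaction, all 25 °C | evaluation = percent inhibition versus plate control medians | dosing = single dose, 11.9 µM final nominal, 0.9% final DMSO | also added = substrates ATP, L-methionine and bulk Escherichia coli tRNA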
* marks the source's active call; other numbers are inactive results; ? = inconclusive; . = no result given.

SMILES	HTR2A ag	bovine MsrA act	AI-2 QS modul	MsrA inhibitor	AHR act	TbMetRS inhib
C/C(=N\Nc1ccc(Cl)c(C(=O)O)c1)c1cccc2ccccc12	3	-3	21	2	3	0
CC(C)CC(=O)NC(=S)Nc1nc(-c2ccccc2)cs1	-2	-3	-8	0	67*	0
CC(=O)Nc1c(C(=O)c2ccccc2)oc2ccccc12	-6	-4	9	1	109*	0
O=C(C(=O)N1CCN(C(=O)Cc2ccccc2)CC1)c1cccc(C(F)(F)F)c1	.	.	.	0	.	.
Cc1ccccc1S(=O)(=O)NC(=O)C1(C)CCN1C(=O)c1cccc(F)c1 (centres undefined)	-1	0	.	2	.	0
Cc1ccc(C(=O)CC(=O)COc2ccc(Cl)cc2)cc1	-2	-3	-79*	1	-1	0
COc1cc(/C=N/NC(=O)c2ccc(COc3ccccc3Cl)o2)cc(Br)c1O	0	-4	25	0	40	0
Nc1nc(-c2ccc(Br)cc2)cs1	3	-13	8	0	9	-1
Cc1ccc(S(=O)(=O)N(C)[C@H]2C[C@H]3c4cc(-c5ccc6c(c5)OCO6)ccc4CCN3C[C@H]2[C@H](C)O)cc1	.	.	.	1	.	.
O=C(C(=O)N1CCN(S(=O)(=O)c2ccc(C(F)(F)F)cc2)CC1)c1cccc(C(F)(F)F)c1	.	.	.	-1	.	.
O=[N+]([O-])c1cccc(-c2csc(Nc3ccccc3)n2)c1	-1	-14	11	1	48*	-1
COc1ccc(-c2nc3cnccn3c2Nc2ccc(C)cc2)cc1	-2	-7	10	2	65*	-1
CC1CN(c2oc(-c3cccs3)nc2C#N)CC(C)O1 (centres undefined)	1	-3	9	2	67*	-1
C/C(=N\NC(=S)NC(C)C)c1ccc(Cl)s1	-13	-5	22	4	24	0
CSc1nsc(N/N=C/c2ccccc2)c1C#N	-2	-4	13	1	60*	1
O=C(Cc1ccccc1)Nn1c(O)c(/C=C2\C=Nc3ccccc32)sc1=S	0	-3	0	0	76*	2
CSc1nc(C)cc(SCC(=O)N/N=C/c2ccccc2)n1	4	-4	16	0	71*	0
C/C(CCC1CC(C)OC1=O)=N/Nc1nc(-c2ccccc2)cs1 (centres undefined)	0	-8	16	0	103*	-2
Cc1ccc2nc(-c3ccc(SCC(=O)Nc4nc(C)cs4)nc3)[nH]c2c1	0	-2	9	1	67*	2
CC(=O)Nc1ccc(-c2ccnc3c2CC(C(=O)NCc2cccc(Cl)c2)O3)cc1 (centres undefined)	5	-5	.	0	.	0
CCN(C(=O)/C=C/c1ccc2c(c1)OCO2)c1ccccc1	0	-4	18	2	70*	-1
COc1ccc(C(=O)N2CCC[C@H]2C(=O)N2CCC[C@@H]2C(=O)NCc2ccccc2)cc1F	.	.	.	0	.	.
CC(C)c1ccc(-n2nc3ccc(N)cc3n2)cc1	0	-9	5	2	58*	-1
Cc1ccc(C(C)C)c(OCC#CCN2CCOCC2)c1	9	-1	25	-1	1	0
S=c1nc(-c2ccccc2)n(CCCN2CCOCC2)c2c1CCCC2	5	-6	7	2	7	0
SMILES	HTR2A ag	bovine MsrA act	AI-2 QS modul	MsrA inhibitor	AHR act	TbMetRS inhib
CC(C)c1ccc(/C=N\NC(=O)c2ccc(Cn3cccn3)o2)cc1	2	-9	15	2	23	-1
COc1cccc(/C=N/NC(N)=S)c1OCc1cccc(Cl)c1	-7	-3	27	1	60*	-1
c1ccc2c(c1)-c1cccc3c1c-2cc1ccccc13	.	.	.	.	102*	.
c1csc(CNc2ncnc3nc[nH]c23)c1	10	-4	14	1	0	2
Cc1ccnc(NC(=O)CNC(=O)c2ccc(Br)o2)c1	0	-5	-85*	-2	7	-1
Cc1ccc2c(c1)c1c3n2CCN(C=O)C3CCC1 (centres undefined)	0	-6	15	0	53*	-1
CCOc1ccc(N(C)S(=O)(=O)c2ccc3[nH]cc(C(=O)NCCOC)c(=O)c3c2)cc1	-4	-1	36	1	30	1
CSc1ncc(CN2CCc3c([nH]c4ccccc34)C2C(C)(C)C)cn1 (centres undefined)	10	-5	50	0	13	-1
CCOC(=O)C1CSCCS(=O)(=O)N1Cc1cccc(Cl)c1 (centres undefined)	.	.	.	-1	.	.
Fc1cc(F)c(F)c(SCn2cc(Br)cn2)c1F	-1	0	.	1	.	0
COc1ccccc1NC(=O)/C(=C\c1cccs1)NC(=O)c1ccco1	1	-6	17	2	66*	0
CCOC(=O)C1CCCN(C(=O)c2cc3cc(F)ccc3[nH]2)C1 (centres undefined)	4	0	3	1	50*	0
C=C(C)c1cccc(C(C)(C)NC(=O)Nc2ncccn2)c1	-5	0	28	1	-1	-1
COCCN1C(=O)[C@H]2C[C@@]13O[C@H](c1ccc(C(F)(F)F)cc1)N=C3C[C@H](c1ccccc1)[C@H]2C	.	.	.	-1	.	.
O=C(c1ccccc1-c1nc(-c2ccc(Cl)cc2)no1)N1CCCC1	-9	0	12	1	53*	0
CCc1ccccc1N(C(=O)c1snc(C(N)=O)c1N)C(C(=O)NCC1CCCO1)c1ccc(C)o1 (centres undefined)	-2	-2	2	0	79*	0
CCOC(=O)c1c(C)[nH]c(O)c1C=Nc1ccc(Cl)cc1	0	-2	2	0	77*	0
C[C@@H]1CN([C@@H](C)CO)C(=O)c2cc(NC(=O)c3ccccc3)ccc2O[C@@H](C)CCCCO[C@@H]1CN(C)S(=O)(=O)c1ccc(F)cc1	2	-2	.	0	.	-1
COc1cccc(/C=N/Nc2nc(Nc3ccc([N+](=O)[O-])cc3)nc(N3CCCC3)n2)c1O	-10	-15	15	4	47*	-1
COc1ccc(C2Nc3cc(OC)ccc3-n3cccc32)cc1 (centres undefined)	3	-1	-2	0	60*	-1
Oc1ccccc1/C=C/c1noc(-c2ccccc2O)n1	-4	-4	31	1	66*	0
O=C(CSc1ccccc1)Nc1nnc(C2CC2)s1	6	-5	10	0	19	0
COc1ccccc1-n1cc(-c2ccc([N+](=O)[O-])cc2)[nH]c1=S	-1	-5	12	1	63*	1
COc1nc(NCCc2ccc(OC)c(OC)c2)nc(Nc2ccccc2)n1	-1	-10	33	-1	48*	0
Cc1ccc(-c2nc3cnccn3c2Nc2ccc3c(c2)OCO3)o1	10	-10	23	2	53*	0
O=c1[nH]c(N/N=C\c2ccc3c(c2)OCO3)nc2ccccc12	-5	-3	39	3	57*	1

Assay outcomes: PubChem, several laboratories
